Data as given in ChEMBL document CHEMBL2384924, “Antagonists for the orphan G-protein-coupled receptor GPR55 based on a coumarin scaffold” (J Med Chem, 2013).
Active and inactive are the calls of the source. No rule for the calls is given here.

Key:
[1] = target: T1, G-protein coupled receptor 55 (Homo sapiens, UniProt Q9Y2T6); assay: Agonist activity at human GPR55 transfected in CHO cells at 10 uM after 90 mins by beta-arrestin translocation assay; format: cell-based
Summary of the method: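 CHO cells stably expressing human GPR55 (β-galactosidase fragment complementation) were seeded at 20,000 cells/well in Opti-MEM with 2% FCS for 24 h at 37°C. Compound was diluted in PBS with 10% DMSO and 0.1% BSA, screened at 10 µM and incubated 90 min at 37°C. Galacton-Star/Emerald-II/lysis buffer (1:5:19) was added for 60 min at RT, then luminescence was read. Response is relative to 1 µM LPI (100%).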

[2] = target: T2, N-arachidonyl glycine receptor (Homo sapiens) (UniProt Q14330); assay: Antagonist activity at human GPR18 transfected in CHO cells assessed as delta9-THC-induced beta-arrestin recruitment at 10 uM incubated 60 mins prior to delta9-THC addition by beta-arrestin translocation assay; format: cell-based; parameters: scale not given: the % may be the effect or the level left
T2 sequence (whole entry): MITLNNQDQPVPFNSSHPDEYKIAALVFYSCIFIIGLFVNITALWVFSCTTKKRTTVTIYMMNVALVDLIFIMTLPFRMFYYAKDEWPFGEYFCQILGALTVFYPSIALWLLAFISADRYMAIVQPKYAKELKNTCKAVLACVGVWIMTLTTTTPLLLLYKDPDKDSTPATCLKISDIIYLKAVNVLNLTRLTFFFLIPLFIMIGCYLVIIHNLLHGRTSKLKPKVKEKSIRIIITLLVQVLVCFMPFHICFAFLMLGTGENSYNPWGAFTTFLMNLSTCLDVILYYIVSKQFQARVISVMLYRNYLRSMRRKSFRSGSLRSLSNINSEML
Summary of the method: (§1)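 CHO cells stably expressing human GPR18 were seeded at 20,000 cells/well for 24 h at 37°C. Compound in PBS/10% DMSO/0.1% BSA was added 60 min before the GPR18 agonist 3 at 10 µM. The supplier's detection reagent was used, and luminescence was read after 60 min at RT. Screening was at 10 µM (% inhibition); IC50 from concentration-inhibition curves. Three independent experiments in duplicate.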

[3] = target: T3, N-arachidonyl glycine receptor (Homo sapiens, UniProt Q14330); assay: Antagonist activity at human GPR18 transfected in CHO cells assessed as delta9-THC-induced beta-arrestin recruitment incubated 60 mins prior to delta9-THC addition by beta-arrestin translocation assay; format: cell-based; summary of the method: as §1
T3 sequence (Q14330 whole entry): T2 sequence (whole entry)

[4] = target: T1, G-protein coupled receptor 55; assay: Antagonist activity at human GPR55 transfected in CHO cells assessed as inhibition of LPI-induced beta-arrestin recruitment incubated 60 mins prior to LPI addition by beta-arrestin translocation assay; format: cell-based
Summary of the method: (§2)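 CHO cells stably expressing human GPR55 were seeded at 20,000 cells/well for 24 h at 37°C. Compound in PBS/10% DMSO/0.1% BSA was added 60 min before 1 µM LPI. Galacton-Star/Emerald-II/lysis buffer (pH 8) was applied for 60 min at RT, with luminescence read-out. Screening was at 10 µM (% inhibition). IC50 was measured where inhibition exceeded 60%. Three independent experiments in duplicate.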

[5] = target: T1, G-protein coupled receptor 55; assay: Antagonist activity at human GPR55 transfected in CHO cells assessed as inhibition of LPI-induced beta-arrestin recruitment at 10 uM incubated 60 mins prior to LPI addition by beta-arrestin translocation assay; format: cell-based; parameters: scale not given: the % may be the effect or the level left; summary of the method: as §2
[6] = target: Cannabinoid receptor 2 (Homo sapiens, UniProt P34972); assay: Displacement of [3H]-CP55,940 from human CB2 receptor transfected in CHOK1 cells; format: cell-based, CHO-K1
Chain of Cannabinoid receptor 2 (P34972 whole entry): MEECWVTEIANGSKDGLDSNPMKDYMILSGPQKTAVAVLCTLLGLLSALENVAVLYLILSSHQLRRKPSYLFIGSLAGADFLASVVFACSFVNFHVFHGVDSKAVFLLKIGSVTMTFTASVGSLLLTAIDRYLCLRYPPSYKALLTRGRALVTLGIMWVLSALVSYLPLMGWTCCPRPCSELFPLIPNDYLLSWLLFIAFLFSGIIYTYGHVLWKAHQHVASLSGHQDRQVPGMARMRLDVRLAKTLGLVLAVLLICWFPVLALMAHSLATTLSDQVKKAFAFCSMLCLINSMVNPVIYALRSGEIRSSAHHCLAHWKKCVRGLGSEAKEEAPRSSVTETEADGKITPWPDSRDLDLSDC
Summary of the method: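 CHO cells stably expressing human CB2 supplied the membranes, 1 µg protein per vial. Compounds were screened at 10 µM, and full competition curves were run where inhibition was about 50% or more. Three independent experiments in duplicate.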

[7] = target: T4, Cannabinoid receptor 1 (Homo sapiens, UniProt P21554); assay: Displacement of [3H]-CP55,940 from human CB1 receptor transfected in CHOK1 cells at 10 uM; format: cell-based; conditions: CHO-K1
T4 sequence (P21554 whole entry): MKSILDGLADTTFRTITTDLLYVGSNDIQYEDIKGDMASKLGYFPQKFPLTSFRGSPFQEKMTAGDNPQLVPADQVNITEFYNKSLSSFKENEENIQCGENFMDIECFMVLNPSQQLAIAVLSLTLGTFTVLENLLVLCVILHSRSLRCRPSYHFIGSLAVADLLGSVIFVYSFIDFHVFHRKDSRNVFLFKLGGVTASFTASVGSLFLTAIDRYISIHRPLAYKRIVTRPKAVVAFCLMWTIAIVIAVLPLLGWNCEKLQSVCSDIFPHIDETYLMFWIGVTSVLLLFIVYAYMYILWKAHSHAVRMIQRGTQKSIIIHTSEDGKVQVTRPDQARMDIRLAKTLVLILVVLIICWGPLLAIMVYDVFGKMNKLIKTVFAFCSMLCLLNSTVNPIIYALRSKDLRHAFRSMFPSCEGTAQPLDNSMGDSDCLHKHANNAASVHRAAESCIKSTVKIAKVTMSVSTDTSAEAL
Summary of the method: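 Human CB1 from membrane preparations of stably transfected CHO cells, 25 µg protein per vial. Competition with [3H]CP55,940 at 0.1 nM final, with test compound at 10 µM, read as % inhibition of radioligand binding. Final DMSO 2.5%. Three independent experiments in duplicate.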

[8] = target: T4, Cannabinoid receptor 1; assay: Displacement of [3H]-CP55,940 from human CB1 receptor transfected in CHOK1 cells; format: cell-based, CHO-K1

T1 sequence (Q9Y2T6 whole entry, the tested form may be a part): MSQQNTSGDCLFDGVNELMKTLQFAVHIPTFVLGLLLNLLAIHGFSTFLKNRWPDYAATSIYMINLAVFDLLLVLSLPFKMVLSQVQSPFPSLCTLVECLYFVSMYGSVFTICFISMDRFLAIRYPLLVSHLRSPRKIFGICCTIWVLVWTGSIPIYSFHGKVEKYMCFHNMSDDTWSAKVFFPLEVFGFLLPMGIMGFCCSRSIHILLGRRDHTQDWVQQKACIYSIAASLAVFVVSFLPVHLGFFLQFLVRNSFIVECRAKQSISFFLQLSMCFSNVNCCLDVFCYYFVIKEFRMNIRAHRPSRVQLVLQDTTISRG

Row | Structure (SMILES) | Activity [1] | Activity [2] [%] | IC50 [3] [µM] | IC50 [4] [µM] | Activity [5] [%] | Ki [6] [µM] | Activity [7] [%] | Ki [8] [µM]
1 | CCCCCc1cc(OC)c2cc(Cc3ccccc3Cl)c(=O)oc2c1 | inactive | 25 | > 10 | 9 | – | – | – | –
2 | COc1cccc2oc(=O)c(Cc3ccccc3)cc12 | inactive | – | – | > 10 | 43 | – | – | –
3 | CCCCCc1cc(OC)c2cc(Cc3cc(C)c(OC)c(C)c3)c(=O)oc2c1 | inactive | – | – | > 10 | 44 | – | – | –
4 | CCCCC1(c2cc(OC)c3cc(Cc4ccccc4OC)c(=O)oc3c2)CCCC1 | inactive | 25 | > 10 | > 10 | 30 | – | – | –
5 | Cc1ccccc1Cc1cc2c(C)c(O)c(C)c(C)c2oc1=O | inactive | 38 | > 10 | 5.16 | – | 1.56 | 45 | ≥ 10
6 | COc1c(C)c(C)c2oc(=O)c(Cc3ccc(F)cc3)cc2c1C | inactive | 32 | > 10 | 13.5 | – | 1.48 | 49 | 10
7 | COc1ccccc1Cc1cc2c(C)ccc(C)c2oc1=O | inactive | 0 | > 10 | 7.14 | – | 6.83 | 16 | > 10
8 | CCCCCc1cc(OC)c2cc(Cc3cccc(C)c3)c(=O)oc2c1 | inactive | – | – | > 10 | 27 | – | – | –
9 | COc1cccc2cc(Cc3ccccc3)c(=O)oc12 | inactive | – | – | > 10 | 5 | – | – | –
10 | COc1ccc2oc(=O)c(Cc3ccccc3)cc2c1 | inactive | – | – | 10 | 54 | – | – | –
11 | COc1ccc2cc(Cc3ccccc3)c(=O)oc2c1 | inactive | – | – | 10 | 53 | – | – | –
12 | COc1cccc(Cc2cc3c(OC)cc(CO)cc3oc2=O)c1 | inactive | – | – | > 10 | 13 | – | – | –
13 | COc1cc(Br)cc2cc(C)c(=O)oc12 | inactive | – | – | > 10 | 16 | – | – | –
14 | Cc1c(O)c(C)c2cc(Cc3ccc(F)cc3)c(=O)oc2c1C | inactive | 47 | ≥ 10 | 10.3 | – | 0.444 | 34 | > 10
15 | CCCCCc1cc(OC)c2cc(Cc3ccc(F)cc3)c(=O)oc2c1 | inactive | – | – | 10 | 57 | – | – | –
16 | COc1cccc2cc(C)c(=O)oc12 | inactive | – | – | > 10 | 7 | – | – | –
17 | COc1ccc2cc(C)c(=O)oc2c1 | inactive | – | – | > 10 | 25 | – | – | –
18 | CCCCCc1cc(O)c2cc(Cc3ccccc3C)c(=O)oc2c1 | inactive | 10 | > 10 | > 10 | 19 | – | – | –
19 | COc1ccc(Br)c2oc(=O)c(Cc3ccccc3)cc12 | inactive | – | – | > 10 | 2 | – | – | –
20 | COc1ccccc1Cc1cc2c(C)c(OC)c(C)c(C)c2oc1=O | inactive | 27 | > 10 | 0.981 | – | 0.338 | – | 3.66
21 | CCCCCc1cc(O)c2cc(Cc3ccccc3)c(=O)oc2c1 | inactive | – | – | > 10 | 0 | – | – | –
22 | CCCCCCC(C)(C)c1cc(OC)c2cc(Cc3ccccc3)c(=O)oc2c1 | inactive | 31 | > 10 | 10 | 51 | – | – | –
23 | Cc1cc2cc(I)ccc2oc1=O | inactive | – | – | > 10 | 40 | – | – | –
24 | CCCCCc1cc(O)c2cc(Cc3cccc(C)c3)c(=O)oc2c1 | inactive | – | – | > 10 | 19 | – | – | –
